Experiment: Toxicity liver stage against HepG2, at 10uM
Format: cell-based
Parameters: test concentration 10 uM, cell line HepG2-A16-CD81EGFP
Conditions: human, HepG2-A16-CD81EGFP cells; read-out: INHIBITION
Outline: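 Uninfected HepG2-A16-CD81EGFP cells, 3 × 10^3 per well, 1536-well, plated on prespotted compound at 10 μM final, parasite-free screening media added to match infected plates; puromycin 10 μM positive, DMSO 0.5% negative; run in parallel with 48 h PbLuc assay at 37 °C, 5% CO2; viability by CellTiter-Glo luminescence, normalized to controls.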

Row | Compound | cytotoxicity at 10 µM [%]
1 | O=C(c1sccc1-n1cnnn1)N1CCC(Cc2ccccc2)CC1 | 9.49
2 | CCOc1ccccc1-c1noc(CN(C)Cc2cnn(C)c2)n1 | -6.98
3 | CN1CCN2C(=O)N(c3ccccc3)C[C@H]2C1 | 3.7
4 | Cc1nc2cc(C(=O)N(CCC#N)CC3CCCO3)ccc2[nH]1 (stereo not given) | -0.58
5 | CCCc1cc(=O)[nH]c2nnc(SCC(C)=O)n12 | 7.29
6 | Cc1ccccc1CSc1nc(=O)n(CCO)c2c1CCC2 | 20.6
7 | COCC1CN(Cc2ccsc2)Cc2cnn(C)c21 (stereo not given) | 5.58
8 | CO[C@@H]1CC[C@H]2[C@H]1OCCN2C(=O)c1ccco1 | -148
9 | CCCOc1ccc(C(=O)Oc2cc(=O)n3cccc(C)c3n2)cc1 | 5.17
10 | COc1cccc(CNC(=O)c2cccnc2N)c1 | 20.1
11 | COc1ccc(C2CC(=O)Oc3cc(C)[nH]c(=O)c32)cc1 (stereo not given) | -3.16
12 | COCC(C)(O)CNC(=O)COc1ccccc1OC (stereo not given) | -12.2
13 | O=C(c1ccc(=O)[nH]n1)N1CC(c2nc(Cc3ccccc3)no2)C1 | -19.3
14 | O=S(=O)(NCC1(O)CCOc2ccccc21)c1ccc(Br)s1 (stereo not given) | 1.43
15 | O=S(=O)(NC1=NCN(CCc2cccs2)CN1)c1ccc(F)cc1 | -1.01
16 | Cc1ccoc1C(=O)N1CCO[C@H]2[C@H](OCC3CCOCC3)CC[C@@H]21 | -6.42
17 | Cc1cccc(CN2C[C@@H]3CN(C(=O)NC(C)C)C[C@@H]3C2=O)c1 | -12.9
18 | CC(C)CC(=O)N1CCN(C(=O)N(C)C)CC2(CC(=O)N(C)C2)C1 (stereo not given) | -20.3
19 | O=C1COC2(CCN(Cc3ccccn3)CC2)CN1CC1CC1 | 13.9
20 | Cc1c2ncn(CC(=O)N(C)C)c(=O)c2nn1C | -2.56
21 | CCCn1cc(C(=O)n2nc(C)cc2C)c(S(=O)(=O)N2CCSCC2)n1 | -10.1
22 | Cc1cccc2c1cnn2CCCNC(=O)C(C)C | -2.12

Row | Compound | cytotoxicity at 10 µM [%]
23 | CN(C)[C@@H]1CN(C(=O)c2cc3cccc(F)c3[nH]2)C[C@H]1O | -1.49
24 | CC(C)NC(=O)C1(Cc2ccccc2-c2cncnc2)CCCNC1 (stereo not given) | 3.67
25 | O=C(O)c1cccc(CN2CCCC(Cc3ccn[nH]3)C2)c1 (stereo not given) | 5.39
26 | Cc1cc(C)n(C2CCN(S(C)(=O)=O)CC2)n1 | 15.7
27 | c1ccc2ncc(CC3CCNCC3)cc2c1 | 1.8
28 | COCC(=O)NC(CC(C)C)c1nc2cccnc2n1C (stereo not given) | 15.2
29 | CNC(=O)c1cnc(C)nc1CCNC(=O)CCc1ccccc1 | -0.0555
30 | O=C(N[C@@H]1CC[C@@H](N2CCCC2)[C@@H]1O)c1cc2cccc(F)c2[nH]1 | 2.91
31 | Cc1cc(-c2cnc(N3CCNC(=O)C3)nc2-c2sccc2C)on1 | -12
32 | CC(=O)Nc1nc(C2CCN(C(=O)Cc3ccccc3)CC2)cs1 | -11.8
33 | Cc1cc(CN2CCOC(C)(C(=O)N3CCOCC3)C2)no1 (stereo not given) | -24.2
34 | COCCC(=O)N1CCC(c2cc(O)n(C)n2)C1 (stereo not given) | -23.1
35 | Cc1nc(O)c2nnn(C[C@H]3CCCN3C(=O)c3ccccc3C)c2n1 | -7.36
36 | Cc1ccc(C)c(CC(=O)NC2CCCS(=O)(=O)C2)c1 (stereo not given) | -7.52
37 | Cc1ccc(CNCCC(O)(c2nccn2C)C(F)(F)F)o1 (stereo not given) | 1.18
38 | CC(C)N(C)CCCNC(=O)c1cnn(C(C)C)c1C(F)(F)F | 5.31
39 | CN(c1nc(Cn2cc(Br)ccc2=O)cs1)C1CC1 | 8.34
40 | CN1CCN(C(=O)C2(S(C)(=O)=O)CCCC2)Cc2ccccc21 | -4.96
41 | Cc1noc(C)c1C(C)NC(=O)N1CCC(NC(=O)c2ccsc2)CC1 (stereo not given) | 7.07
42 | CCN1CC(COC(=O)c2ccc(Br)cc2F)CC1=O (stereo not given) | -2.45
43 | CCn1nc2c(cc1=O)CN(CCOc1cccc(C#N)c1)CC2 | 4.67
44 | CCCOC1CCCN(C(=O)c2ccnc(N3CCN(C)CC3)c2)C1 (stereo not given) | -5.7

Row | Compound | cytotoxicity at 10 µM [%]
45 | O=C(N1CCc2ccccc2CC1)C1(O)Cc2ccccc2C1 | 10.8
46 | Cc1ccc(NC2CCN(C(=O)CCCc3ccccn3)CC2)nn1 | 16.4
47 | Cc1cccc(CS(=O)(=O)c2nnc(N3CCOCC3)s2)c1 | -3.48
48 | O=C(NCCNS(=O)(=O)c1ccc(C(F)(F)F)cc1)c1ccoc1 | -1.36
49 | O=C(CN1CCN(c2ccnc3c(F)ccc(F)c23)CC1)NC1CC1 | -1.12
50 | CC(NCCN1CCN(C(=O)C2CCCC2)CC1)c1nccs1 (stereo not given) | -0.513
51 | Cc1cc(Cl)ccc1NCc1cnn(C2CCS(=O)(=O)C2)c1 (stereo not given) | 6.51
52 | COCCN(C(=O)c1ccn(-c2ccc(OC)cc2)n1)C(C)C(N)=O (stereo not given) | 0.337
53 | Cc1cnc(-c2nc(-c3cccc(CN4CCOCC4)c3)no2)cn1 | -4.21
54 | CCOCC(=O)NS(=O)(=O)c1ccc(F)cc1C(F)(F)F | 3.25
55 | CC(CNC(=O)c1ccon1)Oc1cccc(Br)c1 (stereo not given) | -1.52
56 | CC(C)c1nnc(CN(C)C(c2ccccc2)c2ccc(F)cc2)o1 (stereo not given) | 15.5
57 | CC(=O)N1CCCN(C(=O)c2ccc(Sc3ccccn3)cc2)CC1 | 10.9
58 | Cc1cc(OC(F)F)c(C(=O)N2CCC(N(C)C)CC2)s1 | 6.9
59 | Cc1csc(CNc2cnn(C(C)C)c2)n1 | 9.45
60 | CC(CNC1CCN(Cc2ccncc2)CC1)c1ccc(F)cc1F (stereo not given) | -9.73
61 | CCc1ccc(C(=O)NCCCC2(C3OCCO3)CCOCC2)cc1 | 15.6
62 | CC(C)NC(=O)C1CCN(C(C)C(=O)N2CCc3sccc3C2)CC1 (stereo not given) | 5.52
63 | CC(C)OCCOCc1cccc(NC(=O)NCc2ccccn2)c1 | -2.35
64 | COc1ccc(-c2nc(CN3CC(n4nc(C)cc4C)C3)no2)cc1 | -3.88
65 | CCN(CC)c1ccc(NS(=O)(=O)c2cnn(C)c2)cn1 | -7.12
66 | COCCN1CCN(S(C)(=O)=O)Cc2cccnc21 | 5.7

Row | Compound | cytotoxicity at 10 µM [%]
67 | O=C(c1ccco1)N1CCO[C@@H]2CNCC[C@@H]2C1 | -75.2
68 | CC(C)c1nc(CN(C)C(=O)CCS(=O)(=O)c2ccccc2)no1 | -20.3
69 | CCC(OC)C(=O)NCC1CCN(c2cnn(C)c(=O)c2)CC1 (stereo not given) | 7.35
70 | CN1CC2(CCCN(C(=O)c3cnc4ccc(F)cc4c3O)C2)OC1=O (stereo not given) | 6.25
71 | CCn1ncnc1C(C)NC(=O)CC1CCN(C(C)C)CC1 (stereo not given) | -133
72 | OC1CCN(CCCn2ccnc2-c2c[nH]cn2)CC1 | -1.57
73 | O=c1c(CN2CCOCC2)coc2ccc(Cl)cc12 | -3.73
74 | COCCN(C)C[C@@H]1CN(C(=O)c2ccc(OC)c(F)c2)C[C@@H]1CO | 2.87
75 | Cn1c(Cn2ccnc2)nnc1C1CCCN(CC(C)(C)C)C1 (stereo not given) | 3.89
76 | C/C=C(\C)CN1C[C@H](c2cccc(OC)c2)[C@@H](N)C1 | 3.49
77 | COc1cccc(F)c1C(=O)N1C[C@@H](CN(C)CCO)[C@@H](CO)C1 | -5.88
78 | O=S1(=O)C[C@@H]2[C@H](C1)N(Cc1ncc[nH]1)CCN2CC1CC1 | -7.18
79 | CCC(O)CNC(=O)C1(N(C)Cc2ccccc2)Cc2ccccc2C1 (stereo not given) | 7.62
80 | CCCS(=O)(=O)N1CCN(c2cc(-n3nc(C)cc3C)nc(C)n2)CC1 | -13.7
81 | Cc1nc(O)c2nnn(C[C@H]3CCCN3C(=O)CCC3CCCC3)c2n1 | 5.02
82 | Cc1nc(CN2CCCC(c3cc(C(N)=O)[nH]n3)C2)oc1C (stereo not given) | -31.2
83 | Cc1cc(C(=O)O)cc(S(=O)(=O)Nc2ccc3c(c2)OCCO3)c1C | -3.95
84 | CS(=O)(=O)NCC1CCCN(C(=O)CCCc2ccccc2)C1 (stereo not given) | -2.78
85 | Cc1nc(C)n(CC2CCCN(CC(=O)Nc3ccncc3)C2)n1 (stereo not given) | -5.75
86 | Cc1cc(NC(=O)NCC(CC(C)C)N2CCOCC2)n(C)n1 (stereo not given) | -15
87 | Cc1ccc(-c2nc(CN3CCCC3Cn3cncn3)co2)cc1 (stereo not given) | -7.29
88 | CC(O)CN1CCN(C(=O)c2cccn2Cc2ccccc2)CC1 (stereo not given) | -8.87

Row | Compound | cytotoxicity at 10 µM [%]
89 | CCn1c(CNCC2CCCN2c2cccnn2)nc2ccccc21 (stereo not given) | -10.2
90 | O=C(NCCNc1ncccn1)N1CCCC1 | -12.8
91 | O=C(NCc1cccnc1-n1cncn1)c1ccc2c(c1)CCO2 | -14.2
92 | Cc1ncc(C(=O)NCCNc2ncccc2C#N)s1 | -8.18
93 | Cc1nc(CN(C)C2CCN(CCCOc3ccc(F)cc3)C2)no1 (stereo not given) | -8.27
94 | CCc1nc(CN(C)C2CCN(CCOc3ccccc3)C2)no1 (stereo not given) | -34.6
95 | CCn1c(CN2CCCN(C(=O)OC)CC2)nc2c(F)cccc21 | -8.6
96 | O=C(Cc1ccc2c(c1)OCCO2)NC1CCCC1 | -3.07
97 | Fc1ccc(-c2nnc(CN3CCn4c(nnc4C4CC4)C3)o2)cc1 | 0.577
98 | Cc1ccc(-c2nc(CN3CCc4nn(C)c(=O)cc4C3)co2)cc1 | -11.6
99 | Cn1ccnc1N1CCN(C(=O)Cc2ccc(F)cc2)CC1 | 4.73
100 | CCN1CCn2c(C)cnc2C12CCN(C(=O)CC(C)C)CC2 | -5.93
101 | CCOC(=O)[C@]12CCCN(Cc3ccco3)C[C@H]1CN(CCN(C)C)C2 | -17.9
102 | COCc1cnc2n1CCN(Cc1cccnc1)C2C (stereo not given) | -8.79
103 | CCC(=O)N1CC[C@H]2[C@H](C[C@@H](CN3CCCC3)N2c2nccs2)C1 | 10.2
104 | CCN(C)C1COC2(CCN(C(=O)c3cccc(Cl)c3)CC2)C1 (stereo not given) | -5.66
105 | CO[C@H]1CCN(C(=O)c2ccsc2)[C@@H]2CN(CC3CC3)C[C@H]12 | 1.64
106 | CN(C)CCN1CCC2(CCN(C(=O)c3cccc(F)c3)CC2)C1=O | -6.19
107 | CS(=O)(=O)N1C[C@@H]2C[C@H](C(=O)N3CCOCC3)[C@H](C1)O2 | -2.92
108 | CSc1ncccc1C(=O)N1C[C@@H]2CC[C@H]1CN(c1cnccn1)C2 | -2.72
109 | Cc1nonc1CC(=O)N1C[C@H]2CC[C@@H](C1)N(Cc1ccccc1)C2=O | -11.6
110 | Cc1ccc(-n2cc3[nH]c(=O)n(C(C)C)n3c2=O)cc1 | -8.9
